The text below walks through data of ChEMBL document CHEMBL4354825, “Design and Synthesis of Basic Selective Estrogen Receptor Degraders for Endocrine Therapy Resistant Breast Cancer” (J Med Chem, 2019).

In one data set the test system is Mus musculus. Nature of the data set: In vivo degradation of ERalpha in C57BL/6 mouse at 50 mg/kg, po administered for 3 days and measured on day 3 by Western blot analysis. Format: functional, organism-based. Put shortly:
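Female C57BL/6J mice aged 9–12 weeks were dosed at 50 mg/kg p.o. in PEG 400/10% HPCD (1:9 v/v). Regimens were a single dose with sacrifice at 5 h, or 3 daily doses with sacrifice 5 h (n = 5) or 7 h (n = 6) after the last dose. Ovaries and uterus were homogenized, 20 μg protein was run by SDS-PAGE, and the blot was probed for ERα and normalized to β-actin.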
In general terms: Immunoblotting shows a protein as a band on a membrane.

The next data set concerns Rattus norvegicus. In words: Induction of uterotrophic activity in Sprague-Dawley rat assessed as increase in uterine weight at 10 mg/kg, po administered for 3 days and measured after 24 hrs of last dosing by hematoxylin eosin staining based imaging analysis. Type of data set: functional, organism-based. Put shortly: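 Female Sprague-Dawley rats were dosed from day 19 of age once daily for 3 days: 10 mg/kg p.o. in 2% Tween 80/0.5% methylcellulose. EE2 (0.1 mg/kg p.o., peanut oil) was the positive control. Uteri were excised and weighed 24 h after the last dose; one half was fixed in 4% paraformaldehyde for H&E histology.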

For data set [1], the target named is T1, Estrogen receptor (Homo sapiens) (UniProt P03372).
T1 sequence (whole entry): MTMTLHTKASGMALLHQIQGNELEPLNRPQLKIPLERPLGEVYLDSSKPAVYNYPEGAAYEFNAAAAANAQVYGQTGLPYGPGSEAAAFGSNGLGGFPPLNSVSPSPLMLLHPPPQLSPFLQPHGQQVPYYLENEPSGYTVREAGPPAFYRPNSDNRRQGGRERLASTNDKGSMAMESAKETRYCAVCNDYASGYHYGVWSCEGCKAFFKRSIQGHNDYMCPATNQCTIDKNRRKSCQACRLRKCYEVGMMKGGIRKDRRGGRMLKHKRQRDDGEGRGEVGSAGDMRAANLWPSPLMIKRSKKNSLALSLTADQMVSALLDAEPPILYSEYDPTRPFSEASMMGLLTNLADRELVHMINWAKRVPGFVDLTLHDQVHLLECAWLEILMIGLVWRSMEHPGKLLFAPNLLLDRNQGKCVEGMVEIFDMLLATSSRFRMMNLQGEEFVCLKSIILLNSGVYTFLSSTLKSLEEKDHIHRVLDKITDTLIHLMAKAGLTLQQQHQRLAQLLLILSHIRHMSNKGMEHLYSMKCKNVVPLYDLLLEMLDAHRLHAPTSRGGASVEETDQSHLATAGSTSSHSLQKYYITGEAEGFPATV
In words: Induction of degradation of ERalpha in human MCF7:WS8 cells at 100 nM in presence of MG-132 incubated for 24 hrs by Western blot analysis. Type of data set: cell-based.

Data set [2] is described as follows: AUClast in C57BL/6 mouse at 5 mg/kg, iv measured upto 24 hrs by LC-MS/MS analysis. Type of data set: ADME, organism-based. The settings on record: in vivo. The arrangement: time < 24 hr, dose 5 mg/kg, route intravenous. In outline: (§1)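 Full PK run by a contract lab. Dosing was 50 mg/kg p.o. in water and 10% SBE-β-CD/PEG-400 (9:1 v/v), and 5 mg/kg i.v. Sampling at 0.25, 0.5, 1, 2, 4, 8 and 24 h (N = 5). Plasma samples were diluted in 50% acetonitrile and quantified by LC-MS/MS against standards serially diluted in 50% acetonitrile. Brain was also sampled after the oral dose.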

A short description of data set [3]: AUC (0 to infinity) in C57BL/6 mouse brain at 50 mg/kg, po measured upto 24 hrs by LC-MS/MS analysis. The settings on record: in vivo. Type of data set: ADME, organism-based. The arrangement: dose 50 mg/kg, route oral, time infinity. Put shortly: as §1
Data set [4] has as its target T2, Estrogen receptor (Homo sapiens, UniProt P03372).
T2 sequence (P03372 whole entry): T1 sequence (whole entry)
In words: Inhibition of ERalpha in human MCF7:WS8 cells assessed as increase in degradation of ERalpha incubated for 24 hrs by In-Cell Western assay. Format: cell-based. In outline:
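MCF7:WS8 cells were estrogen-stripped for 2 days and plated at 2.5 × 10^4 per well. ERα was detected by in-cell western (H10 antibody), with signal normalized to CellTag 700.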

Data set [5] is filed under the species Homo sapiens. Nature of the data set: Cytotoxicity against human MCF7:WS8 3D spheroid cells assessed as reduction in tumor cell viability at 10 nM incubated for 14 days by celltiter-glo 3D cell viability assay.
The nature of data set [6]: Plasma concentration in C57BL/6 mouse at 100 mg/kg, po measured after 2 hrs by LC/MS-MS analysis. Type of data set: ADME, organism-based. In outline:
(§2)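 PK screen in female C57BL/6 mice (N = 3 per time point). Dosed by gavage at 100 mg/kg in HPβD/PEG-400. Plasma and brain were taken from perfused mice at 30 and 120 min. Quantified by LC-MS/MS in MRM mode, with standard curves in each matrix and a common internal standard. Values are mean and s.d.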

Data set [7] in a line: Oral bioavailability in C57BL/6 mouse at 50 mg/kg measured upto 24 hrs by LC-MS/MS analysis. Format: ADME, organism-based. The settings on record: in vivo. In outline: as §1
A short description of data set [8]: Half life in CD-1 mouse plasma at 50 mg/kg, po measured upto 24 hrs by LC-MS/MS analysis. As to conditions: in vivo.
Data set [9] can be described thus: Drug concentration in C57BL/6 mouse brain at 100 mg/kg, po measured after 0.5 hrs by LC/MS-MS analysis. Type of data set: ADME, organism-based. The settings on record: read-out: Drug uptake. In outline: as §2
The nature of data set [10]: AUC (0 to infinity) in C57BL/6 mouse at 5 mg/kg, iv measured upto 24 hrs by LC-MS/MS analysis. Also on record: dose 5 mg/kg, route intravenous, time infinity. Type of data set: ADME, organism-based. The settings on record: in vivo. Put shortly: as §1
Data set [11] in a line: AUC extrapolated from the last time point to infinity in CD-1 mouse at 5 mg/kg, iv measured upto 24 hrs by LC-MS/MS analysis. As to conditions: in vivo.
For the next data set, the system named is MCF7:TAM1. In words: Cytotoxicity against human MCF7:TAM1 3D spheroid cells assessed as reduction in tumor cell viability at 10 nM incubated for 14 days by celltiter-glo 3D cell viability assay. For orientation: ATP-based viability assays read luminescence as a measure of living cells.
Data set [12] has as its target T2, Estrogen receptor. In words: Antagonist activity at ERalpha in human MCF7:WS8 cells incubated for 18 hrs by dual luciferase reporter gene assay relative to control. Type of data set: cell-based. In outline:
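MCF7:WS8 cells were estrogen-deprived for 3 days (phenol red-free RPMI, stripped FBS), then plated and grown 24 h. They were co-transfected for 6 h with a 3×vitellogenin ERE-firefly luciferase plasmid and a pRL-TK Renilla plasmid. Compounds were given in competition with 1 nM E2 for 18 h, then dual luciferase was read.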
For orientation: In a reporter assay the amount or activity of a reporter protein is the signal.

A short description of data set [13]: AUClast in C57BL/6 mouse brain at 50 mg/kg, po measured upto 24 hrs by LC-MS/MS analysis. Format: ADME, organism-based. As to conditions: in vivo. The arrangement: dose 50 mg/kg, time < 24 hr, route oral. Put shortly:
as §1

Data set [14] is described as follows: Cmax in CD-1 mouse plasma at 50 mg/kg, po measured upto 24 hrs by LC-MS/MS analysis. As to conditions: in vivo.
The species entered for data set [15] is Homo sapiens. Nature of the data set: Cytotoxicity against human MCF7:WS8 3D spheroid cells assessed as reduction in tumor spheroid size at 10 nM incubated for 14 days.
A short description of the next data set: cells. As to conditions: Homo sapiens, MCF7:5C, 168 h, read-out: pIC50 (converted).
Data set [16] can be described thus: MRT (0 to infinity) in CD-1 mouse at 5 mg/kg, iv measured upto 24 hrs by LC-MS/MS analysis. As to conditions: in vivo.
A short description of data set [17]: Half life in C57BL/6 mouse at 5 mg/kg, iv measured upto 24 hrs by LC-MS/MS analysis. Format: ADME, organism-based. As to conditions: in vivo. Put shortly: as §1

The source made the active and inactive calls. The calls are words filed in the database; no cut-off is given here.

As usually defined, the AUC is concentration integrated over time. A higher AUC goes with more exposure. What is called Cmax is the peak of the concentration-time curve. As a reminder, the MRT is the average time that molecules of a dose stay in the body. In the case of `Cc1cc(F)cc(C)c1C(=O)c1sc2cc(O)ccc2c1Oc1ccc(OC2CN(CCCF)C2)cc1`, the outcome with Mus musculus, in the data set listed under Homo sapiens [5], with MCF7:TAM1 and in the data set filed under Homo sapiens [15] was Active. For the same compound, the outcome (in the data set on Rattus norvegicus; in data set [1]) was inactive. Moreover, the AUClast in [2] is 766 ng·h/mL; in data set [13], 2106 ng·h/mL. The AUC in data set [3] amounted to 3450 ng·h/mL; in data set [10] it was 778 ng·h/mL. Moreover, the results for the IC50 on Estrogen receptor [4], against Estrogen receptor [12] and in the data set “cells” were 1.02 nM, 3.1 nM and 0.347 nM, respectively. In data set [6], this compound gave a concentration at 2 h of 2150 nM. In [7], this compound showed an F of 21.9%. The values for the t1/2 in data set [8] and in data set [17] were 4.48 h and 1.68 h, respectively. For the same compound, the concentration at 0.5 h in data set [9] turned out to be 1630 nM. Besides, the “%AUCextra” value in [11] is recorded as 1.52%. Further, in data set [14], the Cmax is 413 ng/mL. Further, the MRT in data set [16] was 1.07 h.
